# Measurements from PMC7135742 (Nature biomedical engineering, 2020).
# pKd: −log10 of the molar value.
# Key:
# pANXA2 in 4T1 cells = assay: Western blot of pANXA2 levels after insulin / PP2 treatment; assay type: cell-based, murine; settings: 100 nM insulin 4 h, PP2 co-administration
# Procedure, shortened: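 4T1 murine breast cancer cells serum-starved overnight, then treated with 100 nM insulin for 4 h or with PP2, following the same protocol as the insulin imaging study. Cells lysed by ultrasonic homogenisation in RIPA buffer (10 mM Tris-HCl, pH 8.0), and lysates resolved by SDS-PAGE and immunoblotted for pANXA2.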
# [1] = test system: A549, MDA-MB-231, and 4T1; assay: Cellular uptake by fluorescence microscopy, solid cancer cell lines; assay type: cell-based; settings: 1 μM cypate, all cells
# Procedure, shortened: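 Cells were grown in medium with 10% FBS and penicillin/streptomycin (37°C, 5% CO2), then seeded overnight on 8-chamber slides. Compound stock was made in 20% DMSO in PBS (pH 7.4) and diluted into medium to 1 µM final, then incubated at 37°C for several time points. SYTO 13 nuclear stain was added for 45 min at 37°C before epifluorescence or confocal imaging.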
# LS301 = assay: MST of LS301 with whole-cell lysate; settings: reference: lysate of insulin-stimulated 4T1 cells; sites Y23
# tumours = settings: cited from earlier work
# 4T1 luc/GFP cells = assay: In vitro blocking study of LS301 uptake; assay type: cell-based, murine; settings: 24 h, LS301 1 µM, blocking agent 50 µM
# [2] = molecular target: LS301 (cypate-cyclic(DCys-Gly-Arg-Asp-Ser-Pro-Cys)-Lys-OH); assay: MST
# Chain of ANXA2 (endogenous, 4T1 cells) (P07356 whole entry, looked up, change not shown): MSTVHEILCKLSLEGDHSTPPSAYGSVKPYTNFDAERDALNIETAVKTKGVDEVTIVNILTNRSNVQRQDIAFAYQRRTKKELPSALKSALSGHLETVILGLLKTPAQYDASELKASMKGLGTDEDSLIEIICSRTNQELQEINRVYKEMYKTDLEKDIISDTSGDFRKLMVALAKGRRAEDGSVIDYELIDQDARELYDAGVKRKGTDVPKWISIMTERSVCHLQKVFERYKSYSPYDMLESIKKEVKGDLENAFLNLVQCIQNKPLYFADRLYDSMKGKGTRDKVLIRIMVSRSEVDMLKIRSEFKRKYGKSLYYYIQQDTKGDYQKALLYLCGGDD
compound,measurement,setting,value
CC(C)(C)n1nc(-c2ccc(Cl)cc2)c2c(N)ncnc21 [PP2],effect on pANXA2 levels in 4T1 cells,pANXA2 in 4T1 cells,this effect was suppressed
CC1(C)C(/C=C/C=C/C=C/C=C2/N(CCC(=O)O)c3ccc4ccccc4c3C2(C)C)=[N+](CCC(=O)[O-])c2ccc3ccccc3c21 [cypate],cellular retention of cypate alone,[1],only transient retention in all cells
"ANXA2 (endogenous, 4T1 cells) (from UniProt P07356) lysate of PP2-treated 4T1 cells",KD,LS301,weaker; reference 0.017 ± 0.004 nM
Cypate-GRDSPK,retention of Cypate-GRDSPK in tumours,tumours,the retention was transient
LCKLSL,blocking of LS301 binding and internalization in cells,4T1 luc/GFP cells,inhibited the binding and internalization of LS301 in cells
Purified ANXA2 protein (Annexin A2) (from UniProt P07355 1-339) (natural protein),pKd,[2],9.41
Purified pANXA2 protein (Annexin A2 phosphorylated at tyrosine 23) (from UniProt P07355 1-339) (natural protein),pKd,[2],10.12
insulin: stimulates tyrosine-23 phosphorylation of ANXA2,effect on pANXA2 levels in 4T1 cells,pANXA2 in 4T1 cells,increased levels of pANXA2 relative to unstimulated cells
